# Assay outcomes (PubChem BioAssay)
# Sampled rows, rich in hits. Any-hit rate of the full collection: about 2.2%.
# SIRT5 inh: SIRT5 desuccinylase inhibitors, primary screen, biochemical, fluorescence imaging, single point, set 5; NAD-dependent protein deacylase sirtuin-5, mitochondrial (Homo sapiens), Q9NXA8; Purified SirT5, succinyl-peptide AMC, trypsin-coupled fluorescence; inhibition, % at 15 µM; hit rate 1.1% among 330,000; in the data active means inhibition above about 15%
# Target sequence (Q9NXA8 whole entry, looked up): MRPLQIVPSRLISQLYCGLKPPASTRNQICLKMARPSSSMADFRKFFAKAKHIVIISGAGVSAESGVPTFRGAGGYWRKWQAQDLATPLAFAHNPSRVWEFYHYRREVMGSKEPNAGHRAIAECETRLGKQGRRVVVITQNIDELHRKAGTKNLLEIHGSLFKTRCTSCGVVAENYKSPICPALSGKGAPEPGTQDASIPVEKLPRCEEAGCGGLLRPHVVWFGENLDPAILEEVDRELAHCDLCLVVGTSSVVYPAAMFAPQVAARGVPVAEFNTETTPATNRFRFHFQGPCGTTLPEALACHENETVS
# FN deposition inh: inhibitors of fibronectin matrix deposition, primary screen, AH1F cells, Alexa488-fibronectin fluorescence, plate reader; AH1F fibroblasts, overnight; hit rate 0.086% among 350,000; inhibition, % at 12.6 µM; AID 743247, 2014;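 active means mean inhibition across replicates of 30% or more, regardless of how many single replicates reach that level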;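 further: positive control wells lacked labelled fibronectin entirely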
#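 test system = AH1F fibroblasts assembling fluorescent fibronectin matrix | quantity = 10000 AH1F cells per well | buffer or medium = DMEM plus 2% serum, read in PBS | doses = single dose, pinned | incubation = 1 h cell attachment, overnight exposure to compound and label | detection = fluorescence at 485 nm excitation, 525 nm emission | read-out basis = inhibition from reduced deposited-fibronectin fluorescence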
# PGC1a acetyl inh: inhibitors of PGC1a acetylation signal, primary screen, cell-based, U2OS, AlphaScreen, inhibitor mode | AlphaScreen anti-acetyl-lysine; with virally co-expressed GCN5 acetyltransferase | AID 651687, 2012 | inhibition, % at 15.6 µM | hit rate 0.17% among 350,000;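 active means every replicate shows inhibition of at least 40%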;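 further: 0% = neutral control wells and 100% = positive control wells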
# ERAP1 HTS inh: human ERAP1 aminopeptidase inhibitors, primary screen, biochemical, single point, plate reader | Endoplasmic reticulum aminopeptidase 1 (Homo sapiens), Q9NZ08 | recombinant ERAP1, Leu-AMC fluorescence, 60 min | inhibition, % at 10.7 µM | hit rate 0.15% among 340,000;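 active means mean replicate inhibition of at least 30%, or all replicates individually reaching that 30% level; inactive means mean below 30% and not every replicate reaching it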;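 further: 0% = neutral control wells and 100% = L-leucinethiol positive control wells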
# FGF22 binding: binders of human FGF22 protein, primary screen, FGF22 synaptogenesis inhibitor project, biophysical, thermal shift, single point; recombinant FGF22 thermal shift, SYPRO orange fluorescence; percent of sucrose octasulfate shift, DMSO zero; Fibroblast growth factor 22 (Homo sapiens), Q9HCT0; hit rate 1.5% among 340,000; activity (Tm shift, normalised), % at 9.99 µM;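 active means mean Tm shift, scaled 0 neutral to 100 positive control, at about 1.3% or above, every replicate too, limit read from the data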
# Target sequence (Q9HCT0 whole entry, looked up): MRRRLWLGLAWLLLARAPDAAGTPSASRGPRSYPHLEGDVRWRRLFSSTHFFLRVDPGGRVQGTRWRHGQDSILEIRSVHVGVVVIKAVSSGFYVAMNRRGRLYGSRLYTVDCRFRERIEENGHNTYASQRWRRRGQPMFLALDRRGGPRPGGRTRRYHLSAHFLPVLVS
# Starred values were filed as active, the others as inactive; · = no result shown; ! = not confirmed by another sample.
SMILES,SIRT5 inh,FN deposition inh,PGC1a acetyl inh,ERAP1 HTS inh,FGF22 binding
O=C(CCCN1C(=O)/C(=C\c2cccs2)SC1=S)Nc1cccnc1,·,16,-2,6,0
CCC(C)NC(=O)c1nc2c(nnn2Cc2ccccc2Cl)c(=O)[nH]1 (stereo not given),1,8,·,2,43*
COC(=O)[C@]1(Cc2ccccc2)N[C@H](CN(C)C(=O)c2ccccc2)[C@@H]2C(=O)N(Cc3ccccc3)C(=O)[C@@H]21,-4,-2,0,0,43*
Cc1ccc(C(=O)Nc2nnc(CC(=O)N/N=C/c3ccncc3)s2)cc1,-2,-1,·,-5,44*
CCN1CCS/C1=C\C=C\C1=[N+](CC)CCS1,18*,-2,·,10,0
Cc1cc2c(NCCc3ccccc3)ncnc2s1,-3,-1,·,0,0
Cc1noc(C)c1S(=O)(=O)N(C)C[C@H]1OCCCC[C@@H](C)Oc2ccc(NC(=O)c3ccccc3)cc2C(=O)N([C@@H](C)CO)C[C@@H]1C,5,·,-7,3,0
Cc1ccc(S(=O)(=O)N2CC3(C)CN(S(=O)(=O)c4ccc(C)cc4)CC(C)(C2)C3=O)cc1,·,34*,7,·,·
CN(C)CCCNC(=O)C[C@@H]1CC[C@H]2[C@H](COc3ccc(NC(=O)C4CCC4)cc3C(=O)N2C)O1,-3,0,6,2,0
COc1ccc2c3c(n(C)c2c1)[C@H](CO)N(S(C)(=O)=O)CC31CCN(CC2CC2)CC1,5,·,·,5,0
C[C@H](CO)N1C[C@H](C)[C@H](CN(C)S(=O)(=O)c2ccc(F)cc2)Oc2ccc(NS(=O)(=O)c3ccccc3)cc2CC1=O,·,·,1,·,0
C[C@@H]1CN([C@H](C)CO)C(=O)c2cc(NS(=O)(=O)c3ccc(Cl)cc3)ccc2O[C@H]1CN(C)Cc1ccc2c(c1)OCO2,20*,-1,-3,-2,0
C[n+]1ccc(/C=C/c2cccs2)cc1,3,5,6,53*,0
N=c1c(C(=O)NCC2CCCO2)cc2c(=O)n3ccccc3nc2n1Cc1cccnc1 (stereo not given),·,·,-12,·,·
O=C(CCCc1ccccc1)Nc1cccc(C(=O)O)c1,·,33*,-4,-8,0
O=[N+]([O-])c1ccc2c(c1)-c1ccccc1C2O (stereo not given),-5,·,1,39*,0
COCCN(C(=O)C1CCN(C(=O)c2ccccc2C)CC1)c1c(N)n(CC(C)C)c(=O)[nH]c1=O,-4,8,1,91*,0
CN(C(=O)CCc1nnc(CCCCc2ccccc2)o1)C1CC(C)(C)NC(C)(C)C1,27*,1,·,-2,0
CCOC(=O)C1CCCN(C2=NC(=O)/C(=C/c3ccc(N(C)C)cc3)S2)C1 (stereo not given),-3,0,·,-2,1.9*
CCCCCCCCN1C(=O)[C@H](CC(=O)NCC2CCCCC2)C[C@@]2(C(=O)OC)CCCCC=C12,16*,0,·,-3,1
C=CCON/C(CCC)=C1\C(=O)CC(C)(C)CC1=NC,-1,0,-1,·,0
CC1CC2C(C(O)CC3(C)C2CCC3(O)C(=O)CO)C2(C)C=CC(=O)C=C12 (stereo not given),35*,-2,2,-1,0
COc1ccc(NC(=O)N2CCN(c3ccc([N+](=O)[O-])cc3)CC2)cc1,1,5,-68,-5,43*
COC(=O)[C@@]1(Cc2ccccc2)[C@H]2C(=O)N(C)C(=O)[C@H]2[C@H]2CN=C(SCc3ccc(Cl)cc3)N21,0,-7,8,3,43*
COc1ccc(NC(=O)Nc2ccc3c(c2)C(=O)N([C@H](C)CO)C[C@@H](C)[C@@H](CN(C)S(=O)(=O)c2ccccc2)O3)cc1,-1,·,-2,-1,0
SMILES,SIRT5 inh,FN deposition inh,PGC1a acetyl inh,ERAP1 HTS inh,FGF22 binding
CC(=O)N1[C@H](CO)[C@H]2c3ccccc3N(S(=O)(=O)c3ccccc3F)C[C@H]21,7,·,7,0,0
C[C@@H]1CN([C@@H](C)CO)C(=O)c2cc(NC(=O)Nc3ccc(F)cc3)ccc2O[C@@H](C)CCCCO[C@H]1CN(C)C(=O)c1ccccc1,2,·,2,-5,1
O=C(NCC[C@H]1CC[C@@H](NC(=O)C2CC2)[C@H](CO)O1)Nc1ccc(Cl)cc1,-2,-1,0,0,0
Cc1ccc(S(=O)(=O)N[C@@H]2C=C[C@H](CC(=O)NCCc3ccncc3)O[C@H]2CO)cc1,-7,·,3,0,0
C[C@@H]1CN([C@@H](C)CO)C(=O)c2cc(NC(=O)C3CCCCC3)ccc2O[C@@H]1CN(C)Cc1ccccc1,0,·,·,2,0
CCOC(=O)CSc1nc(C)c2cc(C)c(C)cc2n1,17*,-13,·,3,42
COc1ccc(NC(=O)/C=C/c2ccc(Br)o2)cn1,34*,2,6,0,1
CCOCCCNC(=O)C(c1ccc(C)cc1)N(Cc1cccs1)C(=O)c1ccccn1 (stereo not given),-1,·,-2,2,0
COc1ccc(NC(=O)CCCC(=O)O)cc1Cl,-3,-5,4,1,43*
Cc1cccc(-c2ccc([C@H]3[C@@H](CO)N4C(=O)CN(S(=O)(=O)c5cccc(F)c5)C[C@@H]34)cc2)c1,17*,·,5,-3,-1
CCCN1C[C@H](C)[C@@H](OC)CN(C)C(=O)c2cc(NC(=O)c3cnccn3)ccc2OC[C@@H]1C,1,15,15,-1,0
COc1ccc(S(=O)(=O)N(C)C[C@@H]2OCCCC[C@@H](C)Oc3ccc(NS(=O)(=O)c4ccc(Cl)cc4)cc3C(=O)N([C@H](C)CO)C[C@@H]2C)cc1,16*,2,11,0,0
Cc1ccc2cc(CN(Cc3ccco3)C(=S)NCC3CCCO3)c(=O)[nH]c2c1 (stereo not given),·,·,-20,·,·
CCNC(=O)C[C@@H]1CC[C@H]2[C@H](COc3ccc(NC(=O)C4CCCCC4)cc3C(=O)N2C)O1,-1,-18,3,0,·
S=C(NCCc1ccccc1)N/N=C/c1cccs1,-3,15,2,-2,0
CCN(CC)CCNC(=O)c1ccc(NC(=O)c2ccc(S(=O)(=O)N(C)c3ccccc3OC)cc2)cc1,1,2,·,-2,0
C[C@@H]1CCCCO[C@@H](CN(C)CC2CCCCC2)[C@@H](C)CN([C@@H](C)CO)C(=O)c2cc(NC(=O)Nc3cccc4ccccc34)ccc2O1,3,·,-19,-2,1.5*
CO[C@H]1CN(C)C(=O)c2ccc(NC(=O)Nc3cccc(F)c3)cc2OC[C@@H](C)N(C(C)=O)C[C@H]1C,1,-4,15,-1,0
